Active and inactive are the calls of the source. The rule behind the calls is not given here.
Experiments:
[1] = Cytotoxicity against human HuH7 cells infected with Hepatitis C virus subtype 1b; format: cell-based, Huh-7
Hepatitis C virus [2] = experiment: Antiviral activity against Hepatitis C virus subtype 1b infected in human HuH7 cells; format: functional, organism-based, Hepacivirus hominis; conditions: genotype 1b, Huh-7
Candida tropicalis = experiment: Antifungal activity against Candida tropicalis after 48 hrs; format: functional, organism-based
Pichia kudriavzevii = experiment: Antifungal activity against Candida crusei after 48 hrs; format: functional, organism-based
Candida parapsilosis = experiment: Antifungal activity against Candida parapsilosis after 48 hrs; format: functional, organism-based
Candida albicans = experiment: Antifungal activity against Candida albicans after 48 hrs; format: functional, organism-based
Pseudomonas aeruginosa [3] = experiment: Antibacterial activity against multi-resistant Pseudomonas aeruginosa A/16575 after 24 hrs; format: functional, organism-based
Escherichia coli [4] = experiment: Antibacterial activity against multi-resistant Escherichia coli C/16702 after 24 hrs; format: functional, organism-based
[5] = system: Staphylococcus haemolyticus; experiment: Antibacterial activity against methicillin-resistant Staphylococcus haemolyticus A/16568 after 24 hrs; format: functional, organism-based
Staphylococcus aureus [6] = experiment: Antibacterial activity against methicillin-resistant Staphylococcus aureus MRSA 4591 after 24 hrs; format: functional, organism-based
Pseudomonas aeruginosa [7] = experiment: Antibacterial activity against Pseudomonas aeruginosa CCM 3955 after 24 hrs; format: functional, organism-based
Escherichia coli [8] = experiment: Antibacterial activity against Escherichia coli CCM 3954 after 24 hrs; format: functional, organism-based
Staphylococcus aureus [9] = experiment: Antibacterial activity against Staphylococcus aureus CCM 3953 after 24 hrs; format: functional, organism-based
Enterococcus faecalis = experiment: Antibacterial activity against Enterococcus faecalis CCM 4224 after 24 hrs; format: functional, organism-based
[10] = Antiproliferative activity against human HeLaS3 cells after 72 hrs by XTT assay; format: functional, cell-based; conditions: HeLa S3, 72 h
Outline: (§1)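 Antiproliferative test on HL-60 promyelocytic leukemia and HeLa S3 cervical carcinoma cells growing in liquid suspension.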

HL-60 = experiment: Antiproliferative activity against human HL60 cells after 72 hrs by XTT assay; format: functional, cell-based; conditions: HL-60, 72 h; outline: as §1
HepG2 = experiment: Antiproliferative activity against human HepG2 cells after 72 hrs by XTT assay; format: functional, cell-based; conditions: HepG2, 72 h
MRC5 = experiment: Cytostatic activity against human MRC5 cells after 72 hrs by MTT assay; format: ADME, cell-based; conditions: MRC5, 72 h
Outline: (§2)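 IC50 is the concentration that cuts cell growth by 50%, read by quantitative metabolic MTT staining after a 3-day treatment. The resistant sublines were made by raising the concentration of the cytotoxic drug step by step. CEM-DNR-bulk (daunorubicin-selected) stably overexpresses mrp-1. K562-TAX (paclitaxel-selected) expresses only mdr-1. HCT116p53−/− carries null p53 alleles. BJ and MRC-5 are nonmalignant fibroblasts.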

BJ = experiment: Cytostatic activity against human BJ cells after 72 hrs by MTT assay; format: ADME, cell-based; outline: as §2
HCT-116 [11] = experiment: Cytostatic activity against p53-deficient human HCT116 cells after 72 hrs by MTT assay; format: functional, cell-based; conditions: HCT-116, 72 h; outline: as §2
HCT-116 [12] = experiment: Cytostatic activity against human HCT116 cells after 72 hrs by MTT assay; format: functional, cell-based; conditions: HCT-116, 72 h; outline: as §2
A549 = experiment: Cytostatic activity against human A549 cells after 72 hrs by MTT assay; format: functional, cell-based; conditions: A549, 72 h; outline: as §2
K562 [13] = experiment: Cytostatic activity against paclitaxel-resistant human K562 cells after 72 hrs by MTT assay; format: functional, cell-based; conditions: K562, 72 h; outline: as §2
K562 [14] = experiment: Cytostatic activity against human K562 cells after 72 hrs by MTT assay; format: functional, cell-based; conditions: K562, 72 h; outline: as §2
[15] = Cytostatic activity against human CEM-DNR-bulk cells after 72 hrs by MTT assay; format: functional, cell-based; outline: as §2
CCRF-CEM = experiment: Cytostatic activity against human CCRF-CEM cells after 72 hrs by MTT assay; format: functional, cell-based; outline: as §2
[16] = Cytotoxicity against human HuH7 cells infected with Hepatitis C virus subtype 2a; format: cell-based, Huh-7
Hepatitis C virus [17] = experiment: Antiviral activity against Hepatitis C virus subtype 2a infected in human HuH7 cells; format: functional, organism-based, Hepacivirus hominis; conditions: genotype 2a, Huh-7

SMILES	CC50 [1] [µM]	EC50 (Hepatitis C virus [2]) [µM]	Activity (Candida tropicalis)	Activity (Pichia kudriavzevii)	Activity (Candida parapsilosis)	Activity (Candida albicans)	Activity (Pseudomonas aeruginosa [3])	Activity (Escherichia coli [4])	Activity [5]	Activity (Staphylococcus aureus [6])	Activity (Pseudomonas aeruginosa [7])	Activity (Escherichia coli [8])	Activity (Staphylococcus aureus [9])	Activity (Enterococcus faecalis)	IC50 [10] [µM]	IC50 (MRC5) [µM]	IC50 (BJ) [µM]	IC50 (HCT-116 [11]) [µM]	IC50 (HCT-116 [12]) [µM]	IC50 (A549) [µM]	also measured
C#Cc1cn([C@@H]2O[C@H](CO)[C@@H](O)[C@H]2O)c2nc(C)nc(N)c12	> 44	8	inactive	inactive	inactive	inactive	inactive	inactive	inactive	inactive	inactive	inactive	inactive	inactive	> 20	> 100	> 100	> 20	> 20	> 20	IC50 (HL-60): > 20 µM; IC50 (HepG2): > 20 µM; IC50 (K562 [13]): 3.29 µM; IC50 (K562 [14]): > 20 µM; IC50 [15]: 12.6 µM; IC50 (CCRF-CEM): > 20 µM
Nc1ncnc2c1c(-c1ccco1)cn2[C@@H]1O[C@H](CO)[C@@H](O)[C@H]1O	> 44	> 44	inactive	inactive	inactive	inactive	inactive	inactive	inactive	inactive	inactive	inactive	inactive	inactive	0.05	36.5	18.3	0.17	0.03	0.03	CC50 [16]: > 44 µM; EC50 (Hepatitis C virus [17]): > 44 µM; IC50 (K562 [13]): 0.05 µM; IC50 (K562 [14]): 0.04 µM; IC50 [15]: 0.21 µM; IC50 (CCRF-CEM): 0.04 µM
Nc1nc2c(c(-c3cccs3)cn2[C@@H]2O[C@H](CO)[C@@H](O)[C@H]2O)c(=O)[nH]1	> 44	18.8	inactive	inactive	inactive	inactive	inactive	inactive	inactive	inactive	inactive	inactive	inactive	inactive	> 20	> 100	> 100	19.8	> 20	> 20	IC50 (HL-60): > 20 µM; IC50 (HepG2): > 20 µM; IC50 (K562 [13]): 16.8 µM; IC50 (K562 [14]): > 20 µM; IC50 [15]: > 20 µM; IC50 (CCRF-CEM): > 20 µM
Nc1nc(N)c2c(-c3ccco3)cn([C@@H]3O[C@H](CO)[C@@H](O)[C@H]3O)c2n1	> 44	12.5	inactive	inactive	inactive	inactive	inactive	inactive	inactive	inactive	inactive	inactive	inactive	inactive	> 20	> 100	> 100	> 20	> 20	> 20	IC50 (HL-60): > 20 µM; IC50 (HepG2): > 20 µM; IC50 (K562 [13]): > 20 µM; IC50 (K562 [14]): > 20 µM; IC50 [15]: > 20 µM; IC50 (CCRF-CEM): > 20 µM
COc1nc(N)nc2c1c(-c1cccs1)cn2[C@@H]1O[C@H](CO)[C@@H](O)[C@H]1O	> 44	6.07	inactive	inactive	inactive	inactive	inactive	inactive	inactive	inactive	inactive	inactive	inactive	inactive	> 20	> 100	99.9	> 20	> 20	> 20	IC50 (HL-60): > 20 µM; IC50 (HepG2): > 20 µM; IC50 (K562 [13]): > 20 µM; IC50 (K562 [14]): > 20 µM; IC50 [15]: > 20 µM; IC50 (CCRF-CEM): > 20 µM
COc1nc(N)nc2c1c(-c1ccsc1)cn2[C@@H]1O[C@H](CO)[C@@H](O)[C@H]1O	> 44	14.5	inactive	inactive	inactive	inactive	inactive	inactive	inactive	inactive	inactive	inactive	inactive	inactive	> 20	> 100	> 100	> 20	> 20	> 100	IC50 (HL-60): > 20 µM; IC50 (HepG2): > 20 µM; IC50 (K562 [13]): > 20 µM; IC50 (K562 [14]): > 20 µM; IC50 [15]: > 20 µM; IC50 (CCRF-CEM): > 20 µM
Nc1nc(N)c2c(-c3cccs3)cn([C@@H]3O[C@H](CO)[C@@H](O)[C@H]3O)c2n1	> 44	10	inactive	inactive	inactive	inactive	inactive	inactive	inactive	inactive	inactive	inactive	inactive	inactive	> 20	> 100	> 100	> 20	> 20	> 20	IC50 (HL-60): > 20 µM; IC50 (HepG2): > 20 µM; IC50 (K562 [13]): > 20 µM; IC50 (K562 [14]): > 20 µM; IC50 [15]: > 20 µM; IC50 (CCRF-CEM): > 20 µM
COc1nc(N)nc2c1c(-c1ccoc1)cn2[C@@H]1O[C@H](CO)[C@@H](O)[C@H]1O	> 44	19.7	inactive	inactive	inactive	inactive	inactive	inactive	inactive	inactive	inactive	inactive	inactive	inactive	> 20	> 100	> 100	> 20	> 20	> 20	IC50 (HL-60): > 20 µM; IC50 (HepG2): > 20 µM; IC50 (K562 [13]): > 20 µM; IC50 (K562 [14]): > 20 µM; IC50 [15]: > 20 µM; IC50 (CCRF-CEM): > 20 µM
COc1nc(N)nc2c1c(-c1ccco1)cn2[C@@H]1O[C@H](CO)[C@@H](O)[C@H]1O	> 44	2.44	inactive	inactive	inactive	inactive	inactive	inactive	inactive	inactive	inactive	inactive	inactive	inactive	> 20	89.7	> 100	> 20	> 20	> 20	IC50 (HL-60): > 20 µM; IC50 (HepG2): > 20 µM; IC50 (K562 [13]): > 20 µM; IC50 (K562 [14]): > 20 µM; IC50 [15]: > 20 µM; IC50 (CCRF-CEM): > 20 µM
Nc1nc(N)c2c(-c3ccoc3)cn([C@@H]3O[C@H](CO)[C@@H](O)[C@H]3O)c2n1	> 44	21.3	inactive	inactive	inactive	inactive	inactive	inactive	inactive	inactive	inactive	inactive	inactive	inactive	> 20	> 100	> 100	> 20	> 20	> 20	IC50 (HL-60): > 20 µM; IC50 (HepG2): > 20 µM; IC50 (K562 [13]): > 20 µM; IC50 (K562 [14]): > 20 µM; IC50 [15]: > 20 µM; IC50 (CCRF-CEM): > 20 µM
